The inhibition is the share of the control response that was lost under treatment. Broadly, the IC50 is the midpoint of a concentration-inhibition curve. High values mean weaker potency in that assay, low ones greater potency in that assay.

The source made the active and inactive calls. The calls are words filed in the database; no cut-off is given here.

Assay [1] deals with T1, Protein arginine N-methyltransferase 6 (Homo sapiens, UniProt Q96LA8). Briefly: Time dependent inhibition of human PRMT6 pre-incubated for 1 to 30 mins using [3H]SAM as donor and [3H]methylated biotin-labeled peptide as substrate by scintillation proximity assay. The note with it: TDE = time-dependent effect. (In a scintillation proximity assay essentially only radioactivity close to the scintillant gives light.)

Assay [2] has as its target T1, Protein arginine N-methyltransferase 6. Briefly: Covalent binding affinity to human PRMT6 assessed as covalent adduct. formation at 300 uM pre-incubated for 1 hr by mass spectrometry. An outline of the steps:
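PRMT protein at 15 μM was incubated 1 h at room temperature with a 20-fold molar excess of inhibitor (300 μM). The reaction was quenched with 0.1% aqueous TFA, separated by HPLC (5–95% acetonitrile in water) and analysed by ESI time-of-flight LC/MS for protein–ligand adduct mass.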

Assay [3] has as its target Protein arginine N-methyltransferase 1 (Homo sapiens, UniProt Q99873). Briefly: Inhibition of human PRMT1 using [3H]SAM as donor and [3H]methylated biotin-labeled peptide as substrate by scintillation proximity assay.
The target in assay [4] is T2, Histone-arginine methyltransferase CARM1 (Homo sapiens, UniProt Q86X55).
T2 sequence (Q86X55 whole entry): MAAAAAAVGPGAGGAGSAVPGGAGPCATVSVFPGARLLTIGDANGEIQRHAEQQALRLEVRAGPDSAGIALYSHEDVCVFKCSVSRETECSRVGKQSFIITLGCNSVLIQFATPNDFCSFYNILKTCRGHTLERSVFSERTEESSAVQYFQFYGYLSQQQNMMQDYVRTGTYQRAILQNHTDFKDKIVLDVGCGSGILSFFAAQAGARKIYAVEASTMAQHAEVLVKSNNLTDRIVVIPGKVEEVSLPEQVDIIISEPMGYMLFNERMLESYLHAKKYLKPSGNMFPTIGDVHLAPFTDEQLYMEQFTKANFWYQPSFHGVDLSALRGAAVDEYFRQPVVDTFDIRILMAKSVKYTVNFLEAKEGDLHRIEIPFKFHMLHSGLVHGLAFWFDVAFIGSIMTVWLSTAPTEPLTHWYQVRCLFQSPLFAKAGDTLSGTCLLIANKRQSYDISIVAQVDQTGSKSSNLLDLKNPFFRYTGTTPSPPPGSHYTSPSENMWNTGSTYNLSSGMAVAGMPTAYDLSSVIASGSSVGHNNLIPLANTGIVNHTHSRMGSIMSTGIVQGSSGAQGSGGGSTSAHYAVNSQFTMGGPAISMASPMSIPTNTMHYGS
Briefly: Inhibition of human PRMT4 using [3H]SAM as donor and [3H]methylated biotin-labeled peptide as substrate by scintillation proximity assay. An outline of the steps:
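Compound titrated into the reaction; 1 h enzyme–compound preincubation stated for PRMT6. Methylated peptide captured on streptavidin/scintillant-coated plates and counted (cpm). IC50 from concentration–response, triplicate, mean ± SD.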

The target in assay [5] is Protein arginine N-methyltransferase 8 (Homo sapiens, UniProt Q9NR22). Briefly: Inhibition of human PRMT8 using [3H]SAM as donor and [3H]methylated biotin-labeled peptide as substrate by scintillation proximity assay. The gist of the method: (§1)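 Radiometric SPA: ³H-methyl transfer from ³H-SAM to biotin-labeled peptide, captured on streptavidin/scintillant-coated plate, counts per minute read; substrate and cofactor each at their Km for the enzyme; compound titrated; IC50 from triplicate determinations, mean ± SD.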

The species entered for assay [6] is Homo sapiens. Briefly: Selectivity index, ratio of IC50 for human PRMT1 to IC50 for human PRMT6.
Assay [7] is filed under the species Homo sapiens. Briefly: Selectivity index, ratio of IC50 for human PRMT8 to IC50 for human PRMT6. An outline of the steps:
as §1

In assay [8] the target is T3, Histone-arginine methyltransferase CARM1 (Homo sapiens) (UniProt Q86X55).
T3 sequence (whole entry): T2 sequence (Q86X55 whole entry)
Briefly: Inhibition of PRMT4 in human MCF7 cells assessed as reduction in BAF155 asymmetric dimethylation at 0.2 to 20 uM incubated for 2 days. The assay is classed as cell-based.

Assay [9] has as its target T4, Protein arginine N-methyltransferase 3 (Homo sapiens, UniProt O60678). Briefly: Inhibition of PRMT3 (unknown origin) assessed as reduction in incorporation of [3H]-labeled methyl group into biotinylated substrate using [3H-SAM] at 10 uM incubated for 1 hr by scintillation proximity assay. An outline of the steps:
(§2)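 Panel of 33 methyltransferases (22 PKMTs, 3 DNMTs, 8 PRMTs), each tested at 10 and 50 μM compound. Activity was read as ³H-methyl transfer from ³H-SAM in a radiometric assay done as previously described.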

For assay [10], the target named is Protein arginine N-methyltransferase 9 (Homo sapiens) (UniProt Q6P2P2). Briefly: Inhibition of PRMT9 (unknown origin) assessed as reduction in incorporation of [3H]-labeled methyl group into biotinylated substrate using [3H-SAM] at 10 uM incubated for 1 hr by scintillation proximity assay. An outline of the steps: as §2
The target in assay [11] is Histone-lysine N-methyltransferase SUV39H1 (Homo sapiens) (UniProt O43463). Briefly: Inhibition of SUV39H1 (unknown origin) assessed as reduction in incorporation of [3H]-labeled methyl group into biotinylated substrate using [3H-SAM] at 10 uM incubated for 1 hr by scintillation proximity assay. The gist of the method: as §2
In assay [12] the target is Histone-lysine N-methyltransferase EZH2 (Homo sapiens) (UniProt Q15910). Briefly: Inhibition of PRC2 (unknown origin) assessed as reduction in incorporation of [3H]-labeled methyl group into biotinylated substrate using [3H-SAM] at 10 uM incubated for 1 hr by scintillation proximity assay. An outline of the steps: as §2
Assay [13] is filed under the species Homo sapiens. Briefly: Inhibition of DNMT3A/3L (unknown origin) at 10 uM using un-biotinylated Poly(2'-deoxyinosinic-2'-deoxycytidylic acid) substrate using [3H-SAM] incubated for 1 hr by scintillation proximity assay. The gist of the method:
as §2

For assay [14], the target named is Histone-lysine N-methyltransferase, H3 lysine-36 specific (Homo sapiens) (UniProt Q96L73). Briefly: Inhibition of NSD1 (unknown origin) at 10 uM using [3H-SAM] and nucleosome as substrate incubated for 1 hr by scintillation proximity assay. An outline of the steps: as §2
For assay [15], the target named is Histone-lysine N-methyltransferase NSD2 (Homo sapiens) (UniProt O96028). Briefly: Inhibition of NSD2 (unknown origin) at 10 uM using [3H-SAM] and nucleosome as substrate incubated for 1 hr by scintillation proximity assay. An outline of the steps: as §2
Assay [16] addresses Histone-lysine N-methyltransferase ASH1L (Homo sapiens) (UniProt Q9NR48). Briefly: Inhibition of ASH1L (unknown origin) at 10 uM using [3H-SAM] and nucleosome as substrate incubated for 1 hr by scintillation proximity assay. The gist of the method: as §2
In assay [17] the target is T4, Protein arginine N-methyltransferase 3. Briefly: Inhibition of PRMT3 (unknown origin) assessed as reduction in incorporation of [3H]-labeled methyl group into biotinylated substrate using [3H-SAM] at 50 uM incubated for 1 hr by scintillation proximity assay relative to control. The gist of the method:
as §2

In assay [18] the target is T1, Protein arginine N-methyltransferase 6. Briefly: Inhibition of PRMT6 (unknown origin) assessed as reduction in incorporation of [3H]-labeled methyl group into biotinylated substrate using [3H-SAM] at 50 uM incubated for 1 hr by scintillation proximity assay relative to control. An outline of the steps:
as §2

Assay [19] concerns the target Protein arginine N-methyltransferase 7 (Homo sapiens) (UniProt Q9NVM4). Briefly: Inhibition of PRMT7 (unknown origin) at 50 uM assessed as reduction in incorporation of [3H]-labeled methyl group into biotinylated substrate using [3H-SAM] at 50 uM incubated for 1 hr by scintillation proximity assay relative to control. The gist of the method: as §2
For assay [20], the species on record is Homo sapiens. Briefly: Inhibition of DNMT3A/3L (unknown origin) at 50 uM using un-biotinylated Poly(2'-deoxyinosinic-2'-deoxycytidylic acid) substrate using [3H-SAM] at 50 uM incubated for 1 hr by scintillation proximity assay relative to control. An outline of the steps: as §2

T1 sequence (Q96LA8 whole entry, looked up): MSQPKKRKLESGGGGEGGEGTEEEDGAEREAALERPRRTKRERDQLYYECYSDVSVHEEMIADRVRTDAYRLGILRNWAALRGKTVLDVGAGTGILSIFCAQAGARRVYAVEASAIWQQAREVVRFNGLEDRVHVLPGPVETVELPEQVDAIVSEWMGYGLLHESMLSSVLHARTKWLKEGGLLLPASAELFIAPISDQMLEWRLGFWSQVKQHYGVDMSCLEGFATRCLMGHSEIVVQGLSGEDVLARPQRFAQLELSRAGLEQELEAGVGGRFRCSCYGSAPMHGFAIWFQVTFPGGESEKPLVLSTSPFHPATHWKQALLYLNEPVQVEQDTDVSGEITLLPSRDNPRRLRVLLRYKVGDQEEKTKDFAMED
T4 sequence (O60678 2-531 limits assumed): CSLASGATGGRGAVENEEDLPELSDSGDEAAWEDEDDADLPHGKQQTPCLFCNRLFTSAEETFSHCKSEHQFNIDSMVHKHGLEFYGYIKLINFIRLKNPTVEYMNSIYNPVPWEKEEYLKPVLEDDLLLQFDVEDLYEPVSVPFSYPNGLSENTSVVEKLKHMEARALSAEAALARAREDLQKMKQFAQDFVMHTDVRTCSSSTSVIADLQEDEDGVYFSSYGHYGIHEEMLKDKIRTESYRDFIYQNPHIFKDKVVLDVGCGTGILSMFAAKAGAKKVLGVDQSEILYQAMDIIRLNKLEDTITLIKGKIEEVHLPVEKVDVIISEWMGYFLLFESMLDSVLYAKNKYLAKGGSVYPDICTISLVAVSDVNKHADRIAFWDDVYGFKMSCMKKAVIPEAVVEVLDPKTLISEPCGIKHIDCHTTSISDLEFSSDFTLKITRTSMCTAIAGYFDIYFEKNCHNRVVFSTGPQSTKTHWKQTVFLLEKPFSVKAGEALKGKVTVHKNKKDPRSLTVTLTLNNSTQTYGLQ
Chain of Protein arginine N-methyltransferase 7 (Homo sapiens) (Q9NVM4 whole entry): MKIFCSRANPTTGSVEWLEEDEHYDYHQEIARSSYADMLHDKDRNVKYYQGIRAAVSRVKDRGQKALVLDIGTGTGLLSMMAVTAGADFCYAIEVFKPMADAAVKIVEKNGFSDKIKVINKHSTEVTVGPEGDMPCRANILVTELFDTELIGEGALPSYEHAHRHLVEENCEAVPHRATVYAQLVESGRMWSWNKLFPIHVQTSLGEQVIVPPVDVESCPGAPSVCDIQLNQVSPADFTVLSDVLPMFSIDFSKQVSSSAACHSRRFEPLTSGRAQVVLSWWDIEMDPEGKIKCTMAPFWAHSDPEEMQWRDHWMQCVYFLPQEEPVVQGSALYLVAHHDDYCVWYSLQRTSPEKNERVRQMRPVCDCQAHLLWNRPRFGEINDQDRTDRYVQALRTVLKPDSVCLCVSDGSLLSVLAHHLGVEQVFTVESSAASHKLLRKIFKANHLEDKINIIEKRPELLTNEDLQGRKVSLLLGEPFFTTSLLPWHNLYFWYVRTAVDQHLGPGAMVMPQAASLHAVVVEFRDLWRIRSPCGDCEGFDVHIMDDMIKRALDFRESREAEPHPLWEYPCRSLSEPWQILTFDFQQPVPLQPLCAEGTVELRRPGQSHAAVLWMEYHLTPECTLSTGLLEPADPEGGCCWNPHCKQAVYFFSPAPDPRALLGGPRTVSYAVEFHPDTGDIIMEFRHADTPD
Chain of Histone-lysine N-methyltransferase, H3 lysine-36 specific (Homo sapiens) (Q96L73 whole entry): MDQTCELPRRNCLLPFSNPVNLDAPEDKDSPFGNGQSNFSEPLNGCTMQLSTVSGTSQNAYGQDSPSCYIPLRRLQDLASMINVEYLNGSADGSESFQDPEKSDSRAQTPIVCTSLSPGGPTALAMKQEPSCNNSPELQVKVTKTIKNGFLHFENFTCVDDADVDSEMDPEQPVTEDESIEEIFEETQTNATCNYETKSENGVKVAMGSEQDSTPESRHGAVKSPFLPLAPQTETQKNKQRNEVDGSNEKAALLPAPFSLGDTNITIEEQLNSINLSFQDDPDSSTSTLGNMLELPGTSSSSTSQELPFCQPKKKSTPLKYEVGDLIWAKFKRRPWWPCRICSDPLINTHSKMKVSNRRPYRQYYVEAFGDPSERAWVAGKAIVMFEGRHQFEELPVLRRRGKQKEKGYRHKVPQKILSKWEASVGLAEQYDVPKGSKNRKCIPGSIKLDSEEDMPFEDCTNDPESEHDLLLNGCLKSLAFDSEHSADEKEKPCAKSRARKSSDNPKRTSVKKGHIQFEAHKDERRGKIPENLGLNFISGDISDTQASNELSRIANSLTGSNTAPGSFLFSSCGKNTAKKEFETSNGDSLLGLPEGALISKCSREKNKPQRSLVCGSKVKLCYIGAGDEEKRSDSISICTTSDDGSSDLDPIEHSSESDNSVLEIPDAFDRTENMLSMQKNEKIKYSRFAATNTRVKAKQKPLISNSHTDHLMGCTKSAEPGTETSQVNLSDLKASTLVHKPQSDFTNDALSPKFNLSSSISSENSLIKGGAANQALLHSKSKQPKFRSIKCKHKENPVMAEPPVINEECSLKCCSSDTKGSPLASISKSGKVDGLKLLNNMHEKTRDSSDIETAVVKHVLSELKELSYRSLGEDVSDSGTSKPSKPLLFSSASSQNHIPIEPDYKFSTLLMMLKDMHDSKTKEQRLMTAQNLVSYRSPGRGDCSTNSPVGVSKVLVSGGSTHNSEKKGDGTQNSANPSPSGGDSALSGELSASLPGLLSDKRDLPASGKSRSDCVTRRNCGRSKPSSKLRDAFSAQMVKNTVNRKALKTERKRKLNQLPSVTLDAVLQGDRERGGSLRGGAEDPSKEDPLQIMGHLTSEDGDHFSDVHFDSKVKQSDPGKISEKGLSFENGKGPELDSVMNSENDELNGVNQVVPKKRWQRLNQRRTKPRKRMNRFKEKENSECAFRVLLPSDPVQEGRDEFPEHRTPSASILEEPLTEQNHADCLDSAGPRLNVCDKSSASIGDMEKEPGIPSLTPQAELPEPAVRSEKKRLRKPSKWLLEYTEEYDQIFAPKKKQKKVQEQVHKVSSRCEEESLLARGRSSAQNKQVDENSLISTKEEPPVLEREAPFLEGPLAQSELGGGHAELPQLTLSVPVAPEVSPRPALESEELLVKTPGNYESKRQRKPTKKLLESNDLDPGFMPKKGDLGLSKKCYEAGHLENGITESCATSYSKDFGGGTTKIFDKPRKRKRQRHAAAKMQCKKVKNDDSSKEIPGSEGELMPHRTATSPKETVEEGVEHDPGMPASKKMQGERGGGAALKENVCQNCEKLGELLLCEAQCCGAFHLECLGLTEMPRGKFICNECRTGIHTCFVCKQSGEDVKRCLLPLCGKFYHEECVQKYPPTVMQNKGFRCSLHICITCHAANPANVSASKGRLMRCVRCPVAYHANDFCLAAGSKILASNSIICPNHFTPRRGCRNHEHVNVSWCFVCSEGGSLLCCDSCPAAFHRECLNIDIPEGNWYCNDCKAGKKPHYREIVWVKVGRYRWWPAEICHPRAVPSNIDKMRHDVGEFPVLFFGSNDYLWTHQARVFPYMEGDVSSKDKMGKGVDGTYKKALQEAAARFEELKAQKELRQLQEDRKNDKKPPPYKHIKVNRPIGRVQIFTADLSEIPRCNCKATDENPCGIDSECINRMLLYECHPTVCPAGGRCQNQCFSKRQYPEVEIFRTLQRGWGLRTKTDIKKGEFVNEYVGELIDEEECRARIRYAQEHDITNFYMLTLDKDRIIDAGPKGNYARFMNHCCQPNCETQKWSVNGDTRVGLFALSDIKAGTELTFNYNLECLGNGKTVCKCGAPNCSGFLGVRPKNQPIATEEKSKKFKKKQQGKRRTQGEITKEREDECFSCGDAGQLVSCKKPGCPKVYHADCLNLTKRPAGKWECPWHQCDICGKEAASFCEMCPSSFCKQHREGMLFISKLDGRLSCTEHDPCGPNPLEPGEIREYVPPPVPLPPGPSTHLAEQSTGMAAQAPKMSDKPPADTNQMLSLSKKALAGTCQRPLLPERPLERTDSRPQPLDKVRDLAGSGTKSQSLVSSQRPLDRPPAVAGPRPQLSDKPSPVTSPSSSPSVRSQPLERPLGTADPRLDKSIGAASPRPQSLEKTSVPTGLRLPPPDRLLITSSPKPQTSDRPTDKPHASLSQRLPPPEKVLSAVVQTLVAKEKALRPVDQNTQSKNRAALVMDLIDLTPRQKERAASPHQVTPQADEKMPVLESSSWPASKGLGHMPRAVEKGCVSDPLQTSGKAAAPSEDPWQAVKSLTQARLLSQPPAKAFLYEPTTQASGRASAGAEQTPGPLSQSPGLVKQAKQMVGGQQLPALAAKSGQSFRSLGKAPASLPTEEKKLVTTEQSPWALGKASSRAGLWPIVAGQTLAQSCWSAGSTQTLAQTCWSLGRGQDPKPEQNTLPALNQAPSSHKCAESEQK
Chain of Histone-lysine N-methyltransferase SUV39H1 (Homo sapiens) (O43463 whole entry): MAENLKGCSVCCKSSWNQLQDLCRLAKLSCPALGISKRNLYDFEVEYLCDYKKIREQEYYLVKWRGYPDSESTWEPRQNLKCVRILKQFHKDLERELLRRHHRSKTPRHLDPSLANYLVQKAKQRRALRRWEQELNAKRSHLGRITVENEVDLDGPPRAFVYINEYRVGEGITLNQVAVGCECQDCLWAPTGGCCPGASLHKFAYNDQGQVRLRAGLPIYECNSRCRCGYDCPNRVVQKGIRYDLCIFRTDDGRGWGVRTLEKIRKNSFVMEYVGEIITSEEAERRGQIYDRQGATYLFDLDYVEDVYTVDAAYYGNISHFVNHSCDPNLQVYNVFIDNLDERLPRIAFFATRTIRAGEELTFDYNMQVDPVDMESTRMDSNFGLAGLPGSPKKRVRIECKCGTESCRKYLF
Chain of Protein arginine N-methyltransferase 1 (Q99873 whole entry): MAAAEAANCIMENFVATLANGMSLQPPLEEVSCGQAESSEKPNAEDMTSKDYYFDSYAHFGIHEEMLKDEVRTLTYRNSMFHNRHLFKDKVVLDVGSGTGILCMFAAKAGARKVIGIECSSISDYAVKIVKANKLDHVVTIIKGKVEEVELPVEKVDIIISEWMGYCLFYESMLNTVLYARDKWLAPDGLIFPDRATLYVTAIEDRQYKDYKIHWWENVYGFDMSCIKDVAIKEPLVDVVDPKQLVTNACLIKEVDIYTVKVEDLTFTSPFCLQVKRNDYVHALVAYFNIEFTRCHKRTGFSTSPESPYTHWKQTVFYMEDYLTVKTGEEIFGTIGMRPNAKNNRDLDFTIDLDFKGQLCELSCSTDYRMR

For the molecule `C=CC(=O)Nc1cccc(-c2c[nH]cc2CN(C)CCN)c1`, the inhibition result in assay [1] is “Tde”; in [9], more than 90%; in assay [17] it was more than 50%; in assay [18], more than 50%; in [19], more than 50%; in the assay filed under Homo sapiens [20] it was more than 50%. Besides, in [2], the result was Active. Besides, the figures for the IC50 in assay [3], in assay [4] and in assay [5] were 100 nM, 480 nM and 110 nM, respectively. The Ratio IC50 in the assay listed under Homo sapiens [6] and in the assay listed under Homo sapiens [7] was 6 in each case. Also, the inhibition entry (in assay [8]; in [10]; in assay [11]; in assay [12]; in the assay listed under Homo sapiens [13]; in [14]) was “inactive” each time. Also, the inhibition result in [15] and in [16] was “inactive” in each case.

Values taken from ChEMBL document CHEMBL4342528, “Discovery of a First-in-Class Protein Arginine Methyltransferase 6 (PRMT6) Covalent Inhibitor” (J Med Chem, 2020).
